Measured values taken from paper PMC10938339 (ACS Omega, 2024).
Like-named read-outs stand apart in the source and are kept apart here.

Key:
PPT1 [1] = molecular target: T1, PPT1 (Homo sapiens, UniProt P50897); test: biochemical; settings: for IC50: IC50 (95 % CI)
T1 sequence (P50897 28-306): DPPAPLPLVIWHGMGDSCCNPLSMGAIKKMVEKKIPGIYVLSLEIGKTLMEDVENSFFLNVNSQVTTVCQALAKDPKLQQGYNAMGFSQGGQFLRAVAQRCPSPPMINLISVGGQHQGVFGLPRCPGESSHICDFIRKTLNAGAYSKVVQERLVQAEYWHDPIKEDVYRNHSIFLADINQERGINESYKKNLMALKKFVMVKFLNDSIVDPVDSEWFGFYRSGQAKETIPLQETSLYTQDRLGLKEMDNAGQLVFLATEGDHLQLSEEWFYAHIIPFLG

[2] = test system: neuroblastoma SH-SY5Y cell line; assay type: cell-based, human; settings: 48 h treatment, alamarBlue 18 h; NA = not active
[3] = cited from earlier work
[4] = molecular target: T2, PPT1 in HepG2 cell extracts (Homo sapiens, UniProt P50897); test: PPT1 inhibition in HepG2 cell extracts; assay type: biochemical; settings: cell extracts treated 1 h
T2 sequence (P50897 28-306): T1 sequence (P50897 28-306)
In short: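 HepG2 lysates, prepared as for cells (MPER, protease inhibitor, 0.5% Triton X-100, 14,000 rpm spin), were treated directly with compound for 1 h. PPT1 activity was then read with the MU-6S-Palm-βGlc/β-glucosidase assay, measuring 4-methylumbelliferone fluorescence. Biological duplicates with technical triplicates; percent activity expressed relative to DMSO control.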

PPT1 in HepG2 cells = molecular target: T3, PPT1 in HepG2 cells (Homo sapiens, UniProt P50897); test: PPT1 inhibition in HepG2 cells; assay type: cell-based; settings: intact cells treated 5 h, activity relative to DMSO control
T3 sequence (P50897 28-306): T1 sequence (P50897 28-306)
In short: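 HepG2 cells in DMEM + 10% FBS (37 °C, 5% CO2) were seeded overnight, then exposed to compound in medium for 5 h. They were lysed in MPER with protease inhibitor and 0.5% Triton X-100, spun at 14,000 rpm for 15 min, and protein-normalised. Lysates were assayed with MU-6S-Palm-βGlc plus β-glucosidase (4-MU fluorescence, Ex 365/Em 448, 4-MU standard curve). Biological duplicates, technical triplicates; activity relative to DMSO.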

[5] = cited from earlier work; remark: listed apart in the source
PPT1 [6] = settings: cited from earlier work

Compound | IC50 (PPT1 [1]) [µM] | other results
CN(C)[C@@H]1C(O)=C(C(N)=O)C(=O)[C@@]2(O)C(O)=C3C(=O)c4c(O)cccc4[C@@](C)(O)[C@H]3C[C@@H]12 [Tetracycline] | > 100 | 
CCN(CC)CCCC(C)Nc1c2ccc(Cl)cc2nc2ccc(OC)cc12 (centres unmarked) [Quinacrine] | ~169 | 
CCN(CC)CCCC(C)Nc1ccnc2cc(Cl)ccc12 (centres unmarked) [Chloroquine] | 47.2 | 
CCN(CCO)CCCC(C)Nc1ccnc2cc(Cl)ccc12 (centres unmarked) [Hydroxychloroquine] | 109 | SH-SY5Y IC50 [2]: did not reach a 50% decrease in cell viability at the highest concentration tested
C[C@@H]1O[C@@H](OC[C@H]2O[C@@H](Oc3c(-c4ccc(O)c(O)c4)oc4cc(O)cc(O)c4c3=O)[C@H](O)[C@@H](O)[C@@H]2O)[C@H](O)[C@H](O)[C@H]1O [Rutin trihydrate] | ~156 | 
OC(c1cc(C(F)(F)F)nc2c(C(F)(F)F)cccc12)C1CCCCN1 (centres unmarked) [Mefloquine] |  | inhibition at 125 µM (PPT1 [1]; compound 125 μM): ≤ 50%
CCN(CC)Cc1cc(Nc2ccnc3cc(Cl)ccc23)ccc1O [Amodiaquine] | 344 | 
Cn1nnc2c(C(N)=O)ncn2c1=O [Temozolomide] | 236 | 
Cc1ncc([N+](=O)[O-])n1CCO [Metronidazole] | > 100 | 
CC(CN1c2ccccc2Sc2ccccc21)N(C)C (centres unmarked) [Promethazine] | > 100 | 
TVB-3166 |  | PPT1 inhibition (in words) (PPT1 [1]; FASN inhibitors tested against PPT1): did not inhibit PPT1
CO[C@H]1/C=C/O[C@@]2(C)Oc3c(C)c(O)c4c(O)c(c(/C=N/N5CCN(C6CCCC6)CC5)c(O)c4c3C2=O)NC(=O)/C(C)=C\C=C\[C@H](C)[C@H](O)[C@@H](C)[C@@H](O)[C@@H](C)[C@H](OC(C)=O)[C@@H]1C [Rifapentine] | 63.3 | 
COc1cc(C=O)ccc1O [Vanillin] | 647 | 
Cc1ccc(C(=O)c2cc(O)c(O)c([N+](=O)[O-])c2)cc1 [Tolcapone] | 179 | blood–brain barrier penetration [3]: can penetrate the blood–brain barrier
CCOC(=O)[N-]c1cn(N2CCOCC2)n[o+]1 [Molsidomine] | > 100 | 
CCCCCCCCCC[C@@H]1C(=O)O[C@H]1CCc1ccc(OC)c(OC)c1 [Palmostatin B] | 0.0118 | PPT1 inhibition in HepG2 cell extracts (in words) [4]: inhibited PPT1 in cell extracts; PPT1 inhibition in HepG2 cells (in words) (PPT1 in HepG2 cells): poor PPT1 inhibition
CCN(CC)CCNc1ccc(CO)c2sc3ccccc3c(=O)c12 [Hycanthone] | 111 | 
CCCCCCCCCCC[C@@H](C[C@@H]1OC(=O)[C@H]1CCCCCC)OC(=O)[C@H](CC(C)C)NC=O [Orlistat] | 0.179 | PPT1 inhibition in HepG2 cell extracts (in words) [4]: inhibited PPT1 in cell extracts; oral absorption [5]: poorly orally absorbed; % Inhibition (PPT1 [1]; Spectrum Collection library screen, substrate 20 μM): 90.7%; PPT1 inhibition in HepG2 cells (in words) (PPT1 in HepG2 cells): poor PPT1 inhibition
Cc1ncc([N+](=O)[O-])n1CC(O)CCl (centres unmarked) [Ornidazole] | > 100 | 
CC(C)(C)NC1CCN(c2cc(NCc3ccc(Cl)cc3)nc3ccccc23)CC1 [GNS561] |  | PPT1 inhibition (PPT1 [6]; 1 μM after 3 h): 25%; PPT1 inhibition (PPT1 [6]; 1 μM after 72 h): 50%
